Only some compounds are listed: those with a hit (about 1.9% of all), similar ones and a draw of the others.
DENV2 CPE rescue – DENV2-induced cell death inhibition; DENV2-infected cells, cytopathic effect rescue, plate reader; CPE inhibition, % at 9.99 µM; actives 1.7% (n = 350,000); AID 651640; in the data active = CPE inhibition above about 20%, passing the limit was not always enough; tested in BHK-21 cells;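 note: 0% = median of neutral control wells and 100% = median of positive control wells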
FN deposition inh – fibronectin deposition inhibition. AH1F fibroblasts, Alexa488-fibronectin deposition fluorescence, overnight. inhibition, % at 12.6 µM. actives 0.086% (n = 350,000). AID 743247;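 active = mean inhibition across replicates of 30% or more, regardless of how many single replicates reach that level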;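 note: positive control wells lacked labelled fibronectin entirely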
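Assay system: AH1F fibroblasts assembling fluorescent fibronectin matrix; Amount: 10000 AH1F cells per well; Buffer or medium: DMEM, 2% serum; Probe or stimulus: Alexa488-fibronectin, 24 nM final in well; Doses: single compound dose, delivered by pin transfer; Incubation: 1 h adhesion, overnight exposure; Measured by: fluorescence 485/525 nm; Read-out: fibronectin deposition inhibition.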
PGC1a acetyl inh – PGC1a acetylation modulation, inhibitor mode; U2OS PGC1a acetylation, AlphaScreen anti-acetyl-lysine; with virally co-expressed GCN5 acetyltransferase; inhibition, % at 15.6 µM; actives 0.17% (n = 350,000); AID 651687;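 active = every replicate shows inhibition of at least 40%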;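 note: 0% = neutral control wells and 100% = positive control wells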
F508del corr – CFTR F508del correction in bronchial cells; CFBE cells, YFP halide quenching; stimulated with forskolin plus potentiator P3; % fluorescence drop versus neutral controls; activity (quench increase), % at 7.58 µM; actives 0.36% (n = 350,000);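 active = mean added fluorescence quench of at least 8% versus neutral control, with both replicates also reaching 8%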;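 note: cells transiently co-express mutant CFTR-F508del with the halide-sensitive YFP; corrector assay measuring rescue of mutant channel to the surface after 24 h compound exposure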
Xi reactivation – X-chromosome reactivation activator; XiGFP mouse fibroblasts, % GFP-positive cells imaging, 3 d; cells co-treated with 5-aza-dC sensitizer; scaled so ellipticine positive control = 100%; activation, % at 7.58 µM; actives 0.055% (n = 360,000); AID 743238;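 active = mean normalized replicate activation at least 10% and every replicate at or above 10%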;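 note: 0% = median of on-plate neutral control wells and 100% = ellipticine 6 µM median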
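System: XiGFP fibroblasts, SV40-immortalized. Medium: DMEM plus 5-aza-dC sensitizer. Doses: single point. Timing: 3 d treatment, 15 min room-temperature fixation. Control set: ellipticine 6 µM.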
Cneo AK release – Cryptococcus neoformans lysis via adenylate kinase release; lysis activity, % at 15 µM; C. neoformans lysis, adenylate kinase release luminescence, 4 h; normalised: neutral wells 0, clomiphene wells 100; actives 0.2% (n = 360,000);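 active = mean lysis activity across replicates of at least 80%, whatever share of replicates individually reach that level; inactive = mean lysis activity below 80%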
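Assay system: log-phase C. neoformans yeast / Quantity: yeast cell density of 5 × 10^6 cells/mL / Medium: fresh YPD growth medium / Compound: single dose / Timing: static 4 h at 37 °C with compound, 1 h detection / Measured by: adenylate kinase release luminescence / Read-out: lysis from increased AK signal / Benchmarks: Clomiphene as positive lysis control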
The depositor's hits bear a star; ? = inconclusive; / = no result given; ! = not confirmed by another sample.

SMILES	DENV2 CPE rescue	FN deposition inh	PGC1a acetyl inh	F508del corr	Xi reactivation	Cneo AK release
CCC(=O)N(C)C[C@@H]1Oc2cc(C#CCN(C)C)ccc2S(=O)(=O)N([C@@H](C)CO)C[C@@H]1C	?	4	-6	-1	0	-2
Cc1cccc2cc3c(N)c(C(=O)Nc4ccc(N5CCOCC5)cc4)sc3nc12	/	/	-6	/	/	-3
Cc1ccc(S(=O)(=O)N(C)C[C@H]2Oc3c(NS(=O)(=O)c4ccc(Cl)cc4)cccc3C(=O)N([C@H](C)CO)C[C@H]2C)cc1	-5	/	4	-1	0	-2
C[C@H](CO)N1C[C@H](C)[C@@H](CN(C)C(=O)Nc2ccc(C(F)(F)F)cc2)Oc2c(NC(=O)C3CCCCC3)cccc2C1=O	22*!	14	-1	1	0	-1
CN1C(=O)c2cc(NC(=O)c3cccc(F)c3)ccc2OC[C@H]2O[C@H](CC(=O)O)CC[C@@H]21	13	-29	2	1	0	-5
C[C@H](CO)N1C[C@H](C)[C@@H](CN(C)CC2CCCCC2)Oc2ccc(NS(=O)(=O)c3cn(C)cn3)cc2CC1=O	-9	/	-10	-1	0	-8
C[C@@H]1CN([C@@H](C)CO)S(=O)(=O)c2ccc(-c3cncnc3)cc2O[C@@H]1CN(C)Cc1cccnc1	9	/	0	-1	-1	-1
COc1ccc2c(c1)sc(N)[n+]2Cc1cc(C)cc2cccnc12	71*	0	/	11*	0	5
O=C(NC1CCCCC1)N[C@@H]1C=C[C@@H](CC(=O)N2CCOCC2)O[C@@H]1CO	-3	/	-8	-2	0	-2
C[C@@H]1CN([C@@H](C)CO)C(=O)c2cccc(NC(=O)C3CCCCC3)c2O[C@H]1CN(C)S(C)(=O)=O	8	-3	/	1	0	2
CC(C)[C@H](NC(=O)CC1CCCC1)C(=O)N1CCC[C@H]1C(=O)NCCc1ccccc1Cl	5	1	/	-3	0	/
Cc1cc(OCC(=O)NC(Cc2c[nH]c3ccc(O)cc23)C(=O)O)c2c(C)c(C)c(=O)oc2c1 (stereo not drawn)	94*	/	0	5	/	0
COc1cc(NC(=O)N2CCNC2=O)cc(C(=O)Nc2cccc(C(F)(F)F)c2)c1	-12	4	/	8.0*	0	1
C[C@@H]1CCCCO[C@H](CN(C)C(=O)c2ccncc2)[C@@H](C)CN([C@@H](C)CO)C(=O)c2cc(NC(=O)NC3CCCCC3)ccc2O1	1	/	5	0	0	-4
COc1ccc2c3c(n(C)c2c1)[C@@H](CO)N(CC1CC1)CC31CCN(C(=O)Nc2c(C)noc2C)CC1	18	/	1	2	0	/
O=C(C1CCC1)N1C[C@H]2[C@@H](c3ccccc31)[C@H](CO)N2C(=O)Cc1ccccn1	33*	15	2	-1	0	1
Cc1ccccc1-c1ccc([C@H]2[C@@H](CO)N3C(=O)CN(C(=O)c4ccccn4)C[C@@H]23)cc1	-7	/	-4	7	0	/
CCOC(=O)Cn1c(=NC(=O)C2COc3ccccc3O2)sc2cc(S(N)(=O)=O)ccc21 (stereo not drawn)	9	-1	-28	5	0	3
C/C=C/c1ccc([C@@H]2[C@@H](CO)N[C@@H]2CN(CC)C(=O)c2ccccn2)cc1	-4	/	-10	3	0	-2
C[C@H](CO)N1C[C@H](C)[C@H](CN(C)Cc2ccc(-c3ccccc3)cc2)Oc2ccc(NC(=O)CCCN(C)C)cc2C1=O	10	53*	-2	2	-1	1
C[C@H](CO)N1C[C@H](C)[C@@H](CN(C)S(=O)(=O)c2cccs2)Oc2c(NC(=O)c3ccncc3)cccc2C1=O	1	-15	14	2	0	2
O=C(OCc1nnc(-c2ccccc2)o1)c1ccc2c(c1)OCCO2	/	/	4	/	/	-3
O=C(N[C@@H]1CC[C@@H](CCNS(=O)(=O)c2ccccc2)O[C@H]1CO)c1cccnc1	32*	/	-3	4	0	-4
COc1cccc(NC(=O)c2cnc(SCC(=O)NCc3ccc4c(c3)OCO4)n(C)c2=O)c1	-2	-27	/	8.1*	0	/
COc1ccc(NC(=O)N[C@H]2CC[C@@H](CCNC(=O)c3ccccc3F)O[C@@H]2CO)cc1	8	1	0	-1	0	-3
SMILES	DENV2 CPE rescue	FN deposition inh	PGC1a acetyl inh	F508del corr	Xi reactivation	Cneo AK release
C[C@@H]1CCCCO[C@@H](CN(C)C(=O)Cc2ccccc2)[C@@H](C)CN([C@H](C)CO)C(=O)c2cc(NS(=O)(=O)c3ccc(Cl)cc3)ccc2O1	25*	4	-2	-2	0	-2
O=C(c1ccccc1)N1CC2(C1)[C@H](c1ccccc1)[C@@H](CO)N2CC1CC1	16	/	-5	-2	0	/
C[C@@H]1CN([C@@H](C)CO)C(=O)CCCn2cc(nn2)CO[C@@H]1CN(C)S(=O)(=O)c1ccc2c(c1)OCCCO2	?	-1	-4	-1	-1	2
CC(C)NC(=O)Nc1cccc2c1O[C@H](CN(C)C(=O)Nc1ccc(F)cc1)[C@H](C)CN([C@@H](C)CO)C2=O	-10	/	-3	2	0	-1
COc1ccc(CN(C)C[C@@H]2Oc3ccc(NS(=O)(=O)c4cccs4)cc3C(=O)N([C@H](C)CO)C[C@H]2C)cc1	31*	0	1	-1	-1	/
Cc1cc(Br)cc(/C=N/NC(=O)c2ccc3c(c2)OCO3)c1O	14	9	/	9.3*	0	-3
COc1ccc2[nH]c(C(=O)N/N=C/c3ccc(O)cc3O)cc2c1	-6	/	/	12*	0	-1
CNC[C@@H]1OCc2ccccc2-c2c(n(C)c3ccccc23)C(=O)N([C@H](C)CO)C[C@@H]1C	33*!	-3	7	5	0	1
C=CCN=c1scc(C)n1/N=C/c1ccc(O)c(O)c1	0	-5	13	11*	1	/
CN(C)C(=O)C[C@@H]1C=C[C@@H](NC(=O)NC2CCCCC2)[C@H](CO)O1	73*	/	12	0	0	0
C[C@@H]1CCCCO[C@@H](CN(C)Cc2ccccc2)[C@@H](C)CN([C@H](C)CO)C(=O)c2cc(NC(=O)c3ccccc3)ccc2O1	100*	3	15	-1	0	15
COc1ccc2c3c([nH]c2c1)[C@H](CO)N(S(C)(=O)=O)CC31CCN(CC2CCCC2)CC1	28*	10	-1	1	0	/
CCCCC[C@H]1CN(CCCC)C(=O)[C@@H]1CC(=O)NCc1ccc(OC)cc1	?	-3	-8	3	0	-1
CCOC(=O)Cn1c(=O)oc2cc(S(=O)(=O)NC3CCCCC3)ccc21	/	/	5	/	/	1
C[C@H](CO)N1C[C@H](C)[C@@H](CN(C)S(=O)(=O)c2cccc(F)c2)OCc2cn(nn2)CCCC1=O	55*!	2	-3	0	0	1
